Screens (PubChem BioAssay)
Sampled rows, rich in hits. Any-hit rate of the full collection: about 2.1%.
HTR2A ag: activates the mouse 5-HT2A serotonin receptor; activation, % at 7.6 µM; AID 624169; CHO-K1 mHTR2A beta-arrestin complementation, luminescence; percent of 30 µM serotonin response; P35363; 0.66% of 360,000 active;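 active means activation above a run cutoff, the mean activation of all tested compounds plus 3 SD, cut at about 14% in these data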;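 further: 0% = plate median of compound wells and 100% = 30 µM serotonin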
APJ agonist: APJ receptor agonism | CHO-K1 APJ PathHunter beta-arrestin, luminescence; 0% DMSO wells, 100% apelin | activation, % at 20 µM | 0.11% of 330,000 active | P35414;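 active means activation more than six SD over the plate average, tested at 20 µM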;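 further: 0% = DMSO alone and 100% = apelin-13 at 10 nM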
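Incubation: overnight seeding, 90 min compound at 25 °C, 1 h detection; test system: PathHunter CHO-K1 APJ (AGTRL-1) beta-arrestin reporter cells; amount: 1000 cells/well; doses: one dose, 20 µM compound, 1% DMSO; measured by: beta-gal luminescence; measure: agonist-driven arrestin binding to APJ; benchmarks: negative DMSO alone, positive Apelin-13 at 10 nM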
APJ antagonist: APJ receptor antagonism; P35414; CHO-K1 APJ beta-arrestin complementation, luminescence; inhibition, % at 20 µM; 0.32% of 330,000 active;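 active means inhibition above about 40% at 20 µM, limit read from the data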;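 further: cells challenged with 10 nM apelin-13 agonist together with compound; plate controls were apelin-13 plus DMSO wells for no effect and DMSO wells lacking apelin-13 for full effect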
CXCR6 block: inhibitors of human CXCR6 receptor. CHO-K1 PathHunter CXCR6 beta-arrestin, luminescence. inhibition, % at 20 µM. 0.36% of 360,000 active. AID 602244; in the data active means inhibition above about 34%, passing the limit was not always enough;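 further: antagonist mode with CXCL16 agonist at 10 nM final; 0% = 10 nM CXCL16 with DMSO and 100% = unstimulated wells without agonist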
Target sequence (O00574 whole entry, looked up): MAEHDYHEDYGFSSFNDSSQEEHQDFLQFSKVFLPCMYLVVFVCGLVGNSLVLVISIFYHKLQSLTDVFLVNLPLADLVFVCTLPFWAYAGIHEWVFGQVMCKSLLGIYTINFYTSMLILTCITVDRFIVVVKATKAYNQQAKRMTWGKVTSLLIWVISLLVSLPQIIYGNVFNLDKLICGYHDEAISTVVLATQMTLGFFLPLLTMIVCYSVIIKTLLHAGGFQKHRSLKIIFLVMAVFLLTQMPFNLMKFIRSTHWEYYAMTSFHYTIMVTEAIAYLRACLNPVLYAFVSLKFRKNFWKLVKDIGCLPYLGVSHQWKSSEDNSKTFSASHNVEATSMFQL
CCR6 antag: CCR6 (human) receptor antagonism | P51684 | CHO-K1 CCR6 PathHunter beta-arrestin, luminescence, CCL20-stimulated | inhibition, % at 20 µM | 0.49% of 340,000 active | AID 493098;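 active means compounds whose inhibition of the agonist-driven luminescence signal at 20 µM reaches about 50%, limit read from the data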;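 further: cells stimulated with CCL20 at 14 nM final; plate controls were DMSO with CCL20 for no effect and DMSO without agonist for full effect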
EBI2 block: EBI2 (human) antagonism. P32249. EBI2 beta-arrestin recruitment, luminescence, 7a,25-OHC stimulated. inhibition, % at 5 µM. 0.81% of 360,000 active. AID 651636; in the data active means inhibition above about 38%;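 further: enzyme fragment complementation signal reports receptor beta-arrestin coupling in cells; 0% = agonist plus DMSO wells and 100% = wells without agonist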
EBI2 antag conf: EBI2 (human) antagonism, single concentration confirmation; shares compounds with EBI2 block; EBI2 beta-arrestin luminescence, 7a,25-OHC antagonism; inhibition, % at 5 µM; 29% of 2,400 active; AID 651997;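 active means inhibition of at least 50%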
EBI2 ag: counter-screen for EBI2 antagonists: EBI2 agonist activity; shares compounds with EBI2 block; EBI2-expressing cells, agonist mode, luminescence, 60 min; 0% vehicle, 100% 7α,25-dihydroxycholesterol control; activation, % at 5 µM; 2,400 tested, under 10 active; AID 652000;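 active means activation of at least 50%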
bGal counter: beta-galactosidase inhibition counter-screen; purified beta-galactosidase, luminescent Galacton Star, 15 min; inhibition, % at 5 µM; shares compounds with EBI2 block; AID 652176; 1% of 2,400 active;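 active means replicate-average signal at least 3 plate SD below neutral wells, shown as high inhibition, flagging enzyme-inhibiting false positives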;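 further: 0% = DMSO wells with enzyme and 100% = wells lacking enzyme; higher means stronger loss of beta-gal luminescence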
The depositor's hits bear a star; · = no result shown.

SMILES	HTR2A ag	APJ agonist	APJ antagonist	CXCR6 block	CCR6 antag	EBI2 block	EBI2 antag conf	EBI2 ag	bGal counter
COc1ccc(-n2nnnc2C(c2cccc3ccccc23)N2CCN(C/C=C/c3ccccc3)CC2)cc1 (stereo unspecified)	-11	·	·	13	·	63*	32	1	2
CCN1CCN(c2cc(C)c3cc(NC(=O)CCC(=O)Nc4ccc(OC)c(OC)c4)ccc3n2)CC1	-1	-2	11	0	12	-2	·	·	·
O=S(=O)(c1cccs1)N1CCN(c2ccc(Cl)cc2)CC1	5	2	-39	-1	3	3	·	·	·
O=C(CSCc1c(Cl)cccc1Cl)Nc1ccccc1-c1ccccc1	-1	·	·	7	37	41*	27	1	1
Cc1ccc(CNC(=O)C2CCC(CNc3c(N4CCC(C)CC4)c(=O)c3=O)CC2)cc1 (stereo unspecified)	2	-2	-2	5	9	84*	57*	1	12
CC(=O)c1cccc(CN2CCCCC2C(=O)Nc2ccc(Oc3ccccc3)nc2)c1 (stereo unspecified)	1	8	3	-15	15	71*	49	1	8
COc1ccc(C(c2nnnn2-c2ccc3c(c2)OCCO3)N2CCN(C/C=C/c3ccccc3)CC2)cc1 (stereo unspecified)	-10	·	·	19	·	60*	41	2	0
COc1cccc(C=O)c1OC(=O)N1CCOCC1	2	-3	6	-5	4	-4	·	·	·
Cc1ccc(CNC(=O)c2ccc(S(=O)(=O)N3CCCC3)cc2)cc1	-6	·	·	5	·	34	·	·	·
O=c1[nH]c(CN2CCN(S(=O)(=O)c3ccc(Cl)cc3)CC2)nc2cc(Cl)ccc12	1	-3	8	-11	-2	89*	69*	0	9
[O-][n+]1cc(Cl)cc(Cl)c1	3	·	·	-2	·	-5	·	·	·
Cc1cc2c(cc1C)-c1c(ssc1=Nc1ccc(S(N)(=O)=O)cc1)C(C)(C)N2	-4	-3	17	8	32	53*	58*	-1	-10
COC(=O)C(Cc1c[nH]c2ccccc12)NC(=O)C1CC1 (stereo unspecified)	6	-5	-5	-7	-1	0	·	·	·
Cc1nc(CS(=O)(=O)c2ccc(Cl)cc2)sc1C(=O)O	1	1	-6	-1	4	-12	·	·	·
CC(=O)Nc1ccc(NC(=O)c2csc([C@@H]3O[C@H](CO)[C@H](O)[C@H](O)[C@H]3O)n2)cc1	0	·	·	6	·	-6	·	·	·
Cc1ccc(NC(=O)COC(=O)CCc2c(C)nc3ncnn3c2C)cc1	3	-1	3	-10	2	-5	·	·	·
O=C(CN(c1ccccc1)S(=O)(=O)c1ccccc1)NCCSc1nc2ccccc2s1	2	-1	24	8	-2	59*	53*	1	-3
COc1ccc(S(=O)(=O)Nc2cccc3c2O[C@H](CN(C)Cc2ccc(Cl)c(Cl)c2)[C@@H](C)CN([C@H](C)CO)C3=O)cc1	-4	-2	1	1	13	60*	59*	-1	4
CCCCNCCCCOc1ccccc1	-2	-5	12	-2	5	-11	·	·	·
Cc1ccc(-n2c(Cc3cccn3C)nnc2SCC(=O)NCc2ccc3c(c2)OCO3)cc1	-2	-3	-2	9	-6	45*	37	1	-4
c1ccc(Cc2nn3c(COc4ccccc4)nnc3s2)cc1	-17	-3	-14	3	-4	60*	40	1	5
CN(Cc1ccccc1)C(=O)COC(=O)CNS(=O)(=O)c1ccc2ccccc2c1	0	10	-71	-13	-8	-4	·	·	·
COC1CCN(C(=O)C2CCC(=O)N(C3CCCCCC3)C2)CC1 (stereo unspecified)	-3	0	10	0	16	-3	·	·	·
COC(=O)c1sc2ccccc2c1NC(=O)c1ccc(S(=O)(=O)N2CC(C)CC(C)C2)cc1 (stereo unspecified)	8	3	-5	4	-3	-2	·	·	·
Cc1ccc(NC(=O)C2(C)CCN2Cc2csc3ccccc23)cc1 (stereo unspecified)	-6	·	·	0	·	10	·	·	·
SMILES	HTR2A ag	APJ agonist	APJ antagonist	CXCR6 block	CCR6 antag	EBI2 block	EBI2 antag conf	EBI2 ag	bGal counter
CCOc1ccc(C2C(C(N)=O)=C(C)Nc3ncnn32)cc1OC (stereo unspecified)	7	0	-12	-1	9	-6	·	·	·
CCCCCCn1c(N2CCN(c3cccc(Cl)c3)CC2)nc2c1c(=O)[nH]c(=O)n2C	0	-3	18	11	10	36*	19	0	5
Nc1nnc(SCC(=O)OCC(=O)c2ccccc2)s1	-1	-2	-6	-2	-2	3	·	·	·
CNC(=S)N1N=C(c2ccc(Br)cc2)CC1c1ccc(Br)cc1 (stereo unspecified)	-2	0	7	1	2	80*	70*	2	8
CCCS(=O)(=O)NC(=O)C1(C)CCCN(C(=O)CCc2cccs2)C1 (stereo unspecified)	-3	·	·	0	·	-2	·	·	·
CC1(C(=O)Nc2ccc3[nH]ncc3c2)CCN1C(=O)C/C=C/c1ccccc1 (stereo unspecified)	-3	·	·	-1	·	21	·	·	·
O=C(NCCc1ccc(Cl)cc1)c1ccc(CNc2c(N3CCOCC3)c(=O)c2=O)cc1	-10	-5	0	-3	5	10	·	·	·
COc1ccc(CNC(=O)c2cc(=O)c3cc(C)c(C)cc3o2)cc1	0	-5	-5	-5	2	56*	38	1	5
S=C(NCC1CCCO1)N1CCN(c2nc(-c3ccc(Cl)cc3)cs2)CC1 (stereo unspecified)	-7	1	-15	-3	-15	86*	66*	2	5
CCOc1ccc2oc(C(=O)OCC(=O)N3CCCC(C)C3)c(C)c2c1 (stereo unspecified)	3	-4	8	6	18	9	·	·	·
Cc1ccc(Cn2c(=O)n(CCC(=O)NCc3ccc4c(c3)OCO4)c(=O)c3ccccc32)cc1	5	-2	-18	-1	-3	1	·	·	·
O=C(Nc1ccccc1)Nc1ncc(C(F)(F)F)cc1Cl	1	·	·	2	·	-6	·	·	·
COc1ccc(/C=C2\SC(N3CCCCC3)=NC2=O)cc1OC	-4	-3	17	0	0	10	·	·	·
COc1ccccc1CNC(=O)C(=O)NCC1OCCN1S(=O)(=O)c1cccs1 (stereo unspecified)	2	-3	-7	5	3	3	·	·	·
Cc1ccc(C(=O)NNC(=O)CSc2nnc(-c3ccncc3)n2-c2ccc(C)cc2)cc1	1	-1	0	-1	·	52*	11	0	5
CCOc1ccc(NC(=S)N2CCC(c3nc4ccccc4[nH]3)CC2)cc1	-1	1	-9	3	-4	24	·	·	·
